In ChEMBL document CHEMBL1155976, “Synthesis and preliminary pharmacological evaluation of imidazo[2,1-f]purine-2,4-dione derivatives” (Eur J Med Chem, 2009) one finds Ki, deltaT and Activity data, which are given here for seven molecules.

The term Ki denotes a dissociation constant, usually derived from enzyme kinetics or from competition with a known ligand. Read a high Ki as weaker binding.

Activity calls are given as the source filed them. No cut-off for these calls is given here.

The target of assay [1] is 5-hydroxytryptamine receptor 2A (Rattus norvegicus, UniProt P14842). The assay can be described thus: Displacement of [3H]ketanserin from 5HT2A receptor in rat cerebral cortex after 20 mins by liquid scintillation counting. It counts as tissue-based. The method, boiled down: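 Rat cerebral cortex homogenised in 50 mM Tris-HCl pH 7.7, spun at 32000 × g, preincubated 10 min at 37 °C, resuspended in 50 volumes. Incubated with 0.6 nM [3H]-ketanserin and test agent (10^-10 to 10^-4 M) at 37 °C for 20 min; mianserin as displacer. GF/B filtration, scintillation counting; Ki from ≥3 experiments, 10 concentrations in triplicate.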
In general terms: In a radioligand displacement assay an active substance lowers the binding of a labelled ligand.

Assay [2] concerns the target T1, 5-hydroxytryptamine receptor 1A (Rattus norvegicus, UniProt P19327).
T1 sequence (P19327 whole entry): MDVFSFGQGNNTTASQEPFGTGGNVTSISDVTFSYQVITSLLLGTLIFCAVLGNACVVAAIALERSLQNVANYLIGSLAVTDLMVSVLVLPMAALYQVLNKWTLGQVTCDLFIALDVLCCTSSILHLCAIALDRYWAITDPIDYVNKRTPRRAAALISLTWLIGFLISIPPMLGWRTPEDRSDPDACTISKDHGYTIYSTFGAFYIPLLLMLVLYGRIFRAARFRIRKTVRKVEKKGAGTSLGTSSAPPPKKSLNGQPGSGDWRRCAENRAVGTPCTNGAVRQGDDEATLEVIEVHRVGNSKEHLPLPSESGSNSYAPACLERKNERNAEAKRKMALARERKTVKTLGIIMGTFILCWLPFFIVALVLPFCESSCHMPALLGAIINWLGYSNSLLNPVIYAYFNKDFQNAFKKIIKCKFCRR
Description: Displacement of [3H]8-OH-DPAT from 5HT1A receptor in rat cerebral cortex after 15 mins by liquid scintillation counting. It counts as tissue-based.

In assay [3] the test system is Mus musculus. Description: Agonist activity at 5HT1A receptor in Swiss albino mouse assessed as decrease in rectal temperature at 10 mg/kg, ip after 60 mins. The format is functional, organism-based. Further details: dose 10 mg/kg. An outline of the steps: (§1)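 Male Albino Swiss mice (24–28 g), free food and water, room at 20 ± 1 °C; test agent suspended in 1% aqueous Tween 80, given ip at 10 ml/kg. Rectal temperature read with a thermometer at 30, 60, 90 and 120 min after dosing. Result expressed as Δt from basal temperature taken at the start; six to ten animals per group, each used once.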

The subject of assay [4] is Rattus norvegicus. The assay can be described thus: Behavioral activity in Wistar rat assessed as reduction of 8-OH-DPAT-induced lower lip retraction at 10 to 20 mg/kg, ip administered 45 mins before 8-OH-DPAT challenge. It counts as functional, organism-based.
Assay [5] concerns Mus musculus. Description: Agonist activity at 5HT1A receptor in Swiss albino mouse assessed as decrease in rectal temperature at 10 mg/kg, ip after 60 mins in presence of WAY 100635 administered 15 mins before drug challenge. The format is functional, organism-based. Further details: dose 10 mg/kg. The method, boiled down:
(§2)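 Male Albino Swiss mice (24–28 g). WAY 100635 (0.1 mg/kg, sc, in distilled water) given 15 min before test agent (ip, suspended in 1% Tween 80, 10 ml/kg). Rectal temperature recorded 30 and 60 min after test agent injection. Expressed as Δt versus basal temperature at the start of the experiment.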

Assay [6] deals with Mus musculus. Description: Agonist activity at 5HT1A receptor in Swiss albino mouse assessed as decrease in rectal temperature at 10 mg/kg, ip after 30 mins in presence of WAY 100635 administered 15 mins before drug challenge. It counts as functional, organism-based. Further details: dose 10 mg/kg. The method, boiled down:
as §2

Assay [7] relates to Mus musculus. Description: Agonist activity at 5HT1A receptor in Swiss albino mouse assessed as decrease in rectal temperature at 5 mg/kg, ip after 90 mins. It counts as functional, organism-based. Details: dose 5 mg/kg. An outline of the steps:
as §1

For the next assay, the target named is D(2) dopamine receptor (Rattus norvegicus, UniProt P61169). Description: Displacement of [3H]spiperone from dopamine D2 receptor in rat striatum membrane after 30 mins by liquid scintillation counting. It counts as cell membranes. An outline of the steps:
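Rat striatum homogenised in 50 mM potassium phosphate pH 7.4 and spun twice at 20000 × g. Membranes (3 mg wet weight) incubated with 1 nM [3H]-spiperone and test agent in 0.5 ml for 30 min at 37 °C. Nonspecific binding with (+)butaclamol. GF/B filtration, two washes with ice-cold buffer, scintillation counting; Ki from ≥3 experiments, 10 concentrations in triplicate.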

Assay [8] concerns Mus musculus. The assay can be described thus: Agonist activity at 5HT1A receptor in Swiss albino mouse assessed as decrease in rectal temperature at 5 mg/kg, ip after 30 mins. It counts as functional, organism-based. Further details: dose 5 mg/kg. An outline of the steps:
as §1

Assay [9] has as its system Rattus norvegicus. Description: Behavioral activity in Wistar rat assessed as induction of lower lip retraction at 10 to 20 mg/kg, ip. It counts as functional, organism-based. An outline of the steps:
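Male Wistar rats (290–310 g); agent ip in 1% Tween 80 at 2 ml/kg. Rats housed singly in cages and scored 15, 30 and 45 min after dosing: 0 = lower incisors not visible, 0.5 = partly, 1 = fully visible. Maximum total score 3 per rat.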

Assay [10] has as its system Mus musculus. Description: Agonist activity at 5HT1A receptor in Swiss albino mouse assessed as decrease in rectal temperature at 10 mg/kg, ip after 120 mins. It counts as functional, organism-based. Further details: dose 10 mg/kg. An outline of the steps: as §1
Assay [11] relates to Mus musculus. Description: Agonist activity at 5HT1A receptor in Swiss albino mouse assessed as decrease in rectal temperature at 10 mg/kg, ip after 30 mins. Further details: dose 10 mg/kg. The format is functional, organism-based. The method, boiled down: as §1
Assay [12] has as its system Mus musculus. Description: Agonist activity at 5HT1A receptor in Swiss albino mouse assessed as decrease in rectal temperature at 5 mg/kg, ip after 120 mins. It counts as functional, organism-based. Details: dose 5 mg/kg. The method, boiled down:
as §1

Assay [13] deals with Mus musculus. The assay can be described thus: Agonist activity at 5HT1A receptor in Swiss albino mouse assessed as decrease in rectal temperature at 5 mg/kg, ip after 60 mins. The format is functional, organism-based. Further details: dose 5 mg/kg. The method, boiled down: as §1
In assay [14] the test system is Mus musculus. Description: Agonist activity at 5HT1A receptor in ip dosed Swiss albino mouse assessed as decrease in rectal temperature. The format is functional, organism-based. An outline of the steps:
as §1

The test system of assay [15] is Mus musculus. Description: Agonist activity at 5HT1A receptor in Swiss albino mouse assessed as decrease in rectal temperature at 10 mg/kg, ip after 90 mins. It counts as functional, organism-based. Further details: dose 10 mg/kg. An outline of the steps: as §1
Assay [16] has as its system Mus musculus. The assay can be described thus: Antidepressant activity in Swiss albino mouse assessed as reduction of immobility time at 30 mg/kg, ip administered 30 mins before test by forced swimming test. The note with it: route intraperitoneal. It counts as functional. An outline of the steps:
(§3)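 Male Albino Swiss mice (24–28 g); agent suspended in 1% aqueous Tween 80, ip 10 ml/kg, 30 min before the test. Total immobility time scored over the last 4 min of a 6-min swim session. n = 8–10 mice per group; mean ± SEM, compared with vehicle.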

The subject of assay [17] is Mus musculus. Description: Anxiolytic activity in Swiss albino mouse assessed as number of punished crossings at 20 mg/kg, ip. administered 30 mins before test measured for 60s by four plate test. It counts as functional. The method, boiled down:
(§4)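 Male Albino Swiss mice. Box with four metal floor plates separated by 4 mm gaps; 120 V between adjacent plates for 0.5 s delivered on crossing. Mice explored 15 s before testing. Agent (ip, 1% Tween 80) given 30 min before the test. Punished crossings counted; n = 10 mice per group, mean ± SEM.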

For assay [18], the system named is Mus musculus. The assay can be described thus: Antidepressant activity in Swiss albino mouse assessed as reduction of immobility time at 20 mg/kg, ip administered 30 mins before test by forced swimming test. The format is functional. The note with it: route intraperitoneal. An outline of the steps:
as §3

Assay [19] concerns Mus musculus. Description: Anxiolytic activity in Swiss albino mouse assessed as number of punished crossings at 30 mg/kg, ip administered 30 mins before test measured for 60s by four plate test. It counts as functional. The note with it: route intraperitoneal. The method, boiled down:
as §4

Chain of D(2) dopamine receptor (P61169 whole entry): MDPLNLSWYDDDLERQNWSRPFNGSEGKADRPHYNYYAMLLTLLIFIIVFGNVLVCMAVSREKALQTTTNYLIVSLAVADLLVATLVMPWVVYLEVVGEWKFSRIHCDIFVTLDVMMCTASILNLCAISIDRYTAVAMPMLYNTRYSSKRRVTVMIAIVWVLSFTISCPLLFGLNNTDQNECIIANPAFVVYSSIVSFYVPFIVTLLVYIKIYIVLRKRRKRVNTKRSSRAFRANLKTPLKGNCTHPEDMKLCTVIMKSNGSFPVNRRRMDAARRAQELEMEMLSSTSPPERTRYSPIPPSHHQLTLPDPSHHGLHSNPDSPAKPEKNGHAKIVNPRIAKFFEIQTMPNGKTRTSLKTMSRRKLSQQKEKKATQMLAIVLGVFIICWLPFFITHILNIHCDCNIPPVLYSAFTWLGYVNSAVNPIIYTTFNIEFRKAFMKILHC
Chain of 5-hydroxytryptamine receptor 2A (P14842 whole entry): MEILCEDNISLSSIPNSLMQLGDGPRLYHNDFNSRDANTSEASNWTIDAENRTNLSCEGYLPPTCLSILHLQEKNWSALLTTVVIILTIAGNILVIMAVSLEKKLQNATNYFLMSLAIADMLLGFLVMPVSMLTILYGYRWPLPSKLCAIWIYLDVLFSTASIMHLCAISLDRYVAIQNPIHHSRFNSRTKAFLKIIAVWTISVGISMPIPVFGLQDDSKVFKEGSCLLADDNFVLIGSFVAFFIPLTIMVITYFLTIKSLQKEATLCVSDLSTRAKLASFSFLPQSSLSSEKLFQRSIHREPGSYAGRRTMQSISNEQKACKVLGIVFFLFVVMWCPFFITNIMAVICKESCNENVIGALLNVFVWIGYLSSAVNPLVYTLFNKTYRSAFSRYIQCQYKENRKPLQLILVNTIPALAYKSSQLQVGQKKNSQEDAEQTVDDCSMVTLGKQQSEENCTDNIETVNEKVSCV

Regarding `COc1ccccc1N1CCN(CCCN2CCCn3c2nc2c3c(=O)n(C)c(=O)n2C)CC1`, the Ki was determined as 486 nM in assay [1] and 2.8 nM in assay [2].

Turning to `Cn1c(=O)c2c(nc3n2CC(C(=O)NCCN2CCN(c4ccccc4)CC2)N3)n(C)c1=O` (centres undefined), the Ki in assay [2] was > 1000 nM.

Regarding `COc1ccccc1N1CCN(CCCn2c(C)cn3c4c(=O)n(C)c(=O)n(C)c4nc23)CC1`, the deltaT in the assay with Mus musculus [3] was -0.5 °C; in the assay with Mus musculus [5], -0.9 °C; with Mus musculus [6] it was -1 °C; in the assay on Mus musculus [7], -0.3 °C; with Mus musculus [8], -0.4 °C; in the assay on Mus musculus [10], -0.2 °C. In addition, the deltaT is -0.9 °C with Mus musculus [11], -0.1 °C in the assay on Mus musculus [12], -0.4 °C with Mus musculus [13] and -0.6 °C in the assay with Mus musculus [15]. The Ki was > 1000 nM in assay [1], 345 nM at D(2) dopamine receptor and 16.8 nM in [2]. Further, the result in the assay with Rattus norvegicus [4] and with Rattus norvegicus [9] was inactive. Besides, the Activity result in the assay with Mus musculus [14] is “Dose-dependent effect”.

Consider `COc1ccccc1N1CCN(CCNC(=O)C2Cn3c(nc4c3c(=O)n(C)c(=O)n4C)N2)CC1` (centres undefined), for which the Ki in assay [2] is > 1000 nM.

On to `COc1ccccc1N1CCN(CCCn2c(-c3ccccc3)cn3c4c(=O)n(C)c(=O)n(C)c4nc23)CC1`, for which the deltaT with Mus musculus [3] was -0.6 °C; in the assay with Mus musculus [6] it was -0.9 °C; in the assay with Mus musculus [8] it was -0.7 °C; with Mus musculus [10] it was -0.5 °C; in the assay on Mus musculus [11], -2 °C; with Mus musculus [12], 0 °C. For the same molecule, the deltaT with Mus musculus [15] is -0.6 °C. Also, the values for the Ki (in assay [1]; on D(2) dopamine receptor; in assay [2]) were > 1000 nM, 143 nM and 5.6 nM, respectively. Moreover, the Activity in the assay with Mus musculus [16] was 172 s; with Mus musculus [17], 3.5; with Mus musculus [18], 169.3 s; in the assay on Mus musculus [19], 3.2; in the assay with Mus musculus [14] it was “Dose-dependent effect”.

Regarding `Cn1c(=O)c2c(nc3n(CCCN4CCN(c5cccc(Cl)c5)CC4)c(-c4ccccc4)cn23)n(C)c1=O`, the inhibition constant Ki in assay [1] is > 1000 nM.

In the case of `Cc1cn2c3c(=O)n(C)c(=O)n(C)c3nc2n1CCCN1CCN(c2ccccc2)CC1`, the Ki in [1] is > 1000 nM; at D(2) dopamine receptor it was > 1000 nM; in [2], 76.4 nM.
